Test results reported in ChEMBL document CHEMBL1177763, “Synthesis and biological activity of glycosyl-1H-1,2,3-triazoles” (Bioorg Med Chem Lett, 2010).
pIC50, pKi: −log10 of the molar value. Activity calls are given as the source filed them. The rule behind the calls is not given here.

Columns and labels:
[1] = target: Beta-galactosidase (Escherichia coli) (UniProt Q8VNN2); assay: Inhibition of Escherichia coli beta-galactosidase at 1 mM
[2] = target: T1, Beta-galactosidase (Aspergillus oryzae) (UniProt Q2U7N3); assay: Inhibition of Aspergillus oryzae beta-galactosidase at 1 mM
T1 sequence (whole entry): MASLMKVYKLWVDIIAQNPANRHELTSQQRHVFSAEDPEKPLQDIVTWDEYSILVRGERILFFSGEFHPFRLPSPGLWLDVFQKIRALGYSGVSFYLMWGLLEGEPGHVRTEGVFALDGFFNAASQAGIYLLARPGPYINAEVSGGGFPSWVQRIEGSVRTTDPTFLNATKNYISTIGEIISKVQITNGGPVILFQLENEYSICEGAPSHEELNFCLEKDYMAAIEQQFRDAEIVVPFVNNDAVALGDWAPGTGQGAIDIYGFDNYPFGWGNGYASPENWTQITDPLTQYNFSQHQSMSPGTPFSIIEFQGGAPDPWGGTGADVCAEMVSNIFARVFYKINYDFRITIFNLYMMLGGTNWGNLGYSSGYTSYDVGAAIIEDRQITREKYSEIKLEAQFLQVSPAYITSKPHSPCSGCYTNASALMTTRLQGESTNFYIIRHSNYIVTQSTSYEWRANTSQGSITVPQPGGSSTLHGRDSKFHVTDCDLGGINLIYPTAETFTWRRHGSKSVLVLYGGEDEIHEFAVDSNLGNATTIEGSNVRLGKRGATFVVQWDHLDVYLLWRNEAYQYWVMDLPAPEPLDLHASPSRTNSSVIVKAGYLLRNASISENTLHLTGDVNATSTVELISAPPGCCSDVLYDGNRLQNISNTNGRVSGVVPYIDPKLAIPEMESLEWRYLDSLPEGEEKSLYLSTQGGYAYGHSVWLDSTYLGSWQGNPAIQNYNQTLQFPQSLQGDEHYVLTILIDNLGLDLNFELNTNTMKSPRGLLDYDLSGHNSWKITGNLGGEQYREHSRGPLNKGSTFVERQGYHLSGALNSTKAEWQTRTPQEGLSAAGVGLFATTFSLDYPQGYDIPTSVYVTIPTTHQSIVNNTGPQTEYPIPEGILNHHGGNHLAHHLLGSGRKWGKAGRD

[3] = target: Alpha-galactosidase (Coffea arabica) (UniProt Q42656); assay: Inhibition of green coffee bean alpha-galactosidase at 1 mM
[4] = tested on: Saccharomyces cerevisiae; assay: Inhibition of yeast alpha-glucosidase at 1 mM
[5] = target: Beta-galactosidase (Escherichia coli, UniProt Q8VNN2); assay: Inhibition of Escherichia coli beta-galactosidase
[6] = target: T2, Killer cell lectin-like receptor subfamily B member 1A (Rattus norvegicus, UniProt P27471); assay: Binding affinity to fluorescein-labeled rat NKR-P1A after 2 hrs by fluorescence assay
T2 sequence (P27471 whole entry): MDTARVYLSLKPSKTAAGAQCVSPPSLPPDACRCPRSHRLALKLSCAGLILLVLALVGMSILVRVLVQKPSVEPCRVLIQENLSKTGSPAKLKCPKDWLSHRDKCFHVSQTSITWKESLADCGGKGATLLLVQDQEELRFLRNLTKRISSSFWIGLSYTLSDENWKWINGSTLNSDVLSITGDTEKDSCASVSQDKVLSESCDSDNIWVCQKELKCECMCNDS
Outline: (§1)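 Competitive displacement assay: the compound's ability to displace a high-affinity receptor ligand was measured on rat NKR-P1A and human CD69 activating receptors. Affinity was expressed relative to free N-acetyl-D-glucosamine as the reference ligand.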

[7] = target: T3, Early activation antigen CD69 (Homo sapiens, UniProt Q07108); assay: Binding affinity to rhodamine-labeled human CD69 receptor after 2 hrs by fluorescence assay; outline: as §1
T3 sequence (Q07108 whole entry): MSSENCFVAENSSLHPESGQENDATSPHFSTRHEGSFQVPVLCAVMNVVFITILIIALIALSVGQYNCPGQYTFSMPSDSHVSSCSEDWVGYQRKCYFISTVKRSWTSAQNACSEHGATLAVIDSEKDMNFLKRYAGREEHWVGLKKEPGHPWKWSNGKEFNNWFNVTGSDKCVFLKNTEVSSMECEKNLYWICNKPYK

[8] = tested on: Prunus dulcis; assay: Inhibition of sweet almond beta-glucosidase at 1 mM
[9] = tested on: Aspergillus oryzae; assay: Inhibition of Aspergillus oryzae CCF 1066 beta-N-acetylglucosaminidase at 2 mM
[10] = tested on: Penicillium pittii; assay: Inhibition of Penicillium pittii CCF 2277 beta-N-acetylglucosaminidase at 2 mM
[11] = tested on: Talaromyces flavus; assay: Inhibition of Talaromyces flavus CCF 2686 beta-N-acetylglucosaminidase at 2 mM
[12] = tested on: Penicillium oxalicum; assay: Inhibition of Penicillium oxalicum CCF 1959 beta-N-acetylglucosaminidase at 2 mM

Beta-galactosidase (Escherichia coli), sequence (Q8VNN2 whole entry, looked up): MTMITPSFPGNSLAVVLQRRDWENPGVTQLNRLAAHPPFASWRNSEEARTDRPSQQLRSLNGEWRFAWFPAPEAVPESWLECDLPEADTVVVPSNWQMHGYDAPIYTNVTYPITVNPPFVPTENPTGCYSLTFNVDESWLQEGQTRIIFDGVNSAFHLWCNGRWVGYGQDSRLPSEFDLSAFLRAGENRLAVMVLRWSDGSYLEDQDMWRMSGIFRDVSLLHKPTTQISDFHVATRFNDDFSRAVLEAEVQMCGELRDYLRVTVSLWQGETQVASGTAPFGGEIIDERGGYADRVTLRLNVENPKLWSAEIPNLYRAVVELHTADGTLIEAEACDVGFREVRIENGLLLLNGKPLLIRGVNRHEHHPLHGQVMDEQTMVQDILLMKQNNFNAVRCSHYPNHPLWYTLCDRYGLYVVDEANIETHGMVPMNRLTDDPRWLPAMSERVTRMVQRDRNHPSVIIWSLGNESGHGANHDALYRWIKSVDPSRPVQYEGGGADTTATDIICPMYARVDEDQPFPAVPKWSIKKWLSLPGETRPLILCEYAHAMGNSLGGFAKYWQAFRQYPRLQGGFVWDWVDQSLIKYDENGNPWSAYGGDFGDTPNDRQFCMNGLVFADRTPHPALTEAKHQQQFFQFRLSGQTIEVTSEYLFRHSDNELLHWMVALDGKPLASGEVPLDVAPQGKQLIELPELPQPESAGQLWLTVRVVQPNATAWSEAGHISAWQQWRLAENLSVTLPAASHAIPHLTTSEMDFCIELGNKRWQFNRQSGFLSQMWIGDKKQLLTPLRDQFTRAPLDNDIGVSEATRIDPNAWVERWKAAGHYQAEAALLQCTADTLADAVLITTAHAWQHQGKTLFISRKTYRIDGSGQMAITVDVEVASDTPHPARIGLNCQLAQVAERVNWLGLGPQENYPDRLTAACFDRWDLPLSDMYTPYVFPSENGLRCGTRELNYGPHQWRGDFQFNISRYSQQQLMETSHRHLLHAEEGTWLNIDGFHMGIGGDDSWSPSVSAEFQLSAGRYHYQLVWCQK
Beta-galactosidase, sequence (Q8VNN2 whole entry): as the sequence (Q8VNN2 whole entry, looked up) above
Alpha-galactosidase (Coffea arabica), sequence (Q42656 16-378 limits assumed): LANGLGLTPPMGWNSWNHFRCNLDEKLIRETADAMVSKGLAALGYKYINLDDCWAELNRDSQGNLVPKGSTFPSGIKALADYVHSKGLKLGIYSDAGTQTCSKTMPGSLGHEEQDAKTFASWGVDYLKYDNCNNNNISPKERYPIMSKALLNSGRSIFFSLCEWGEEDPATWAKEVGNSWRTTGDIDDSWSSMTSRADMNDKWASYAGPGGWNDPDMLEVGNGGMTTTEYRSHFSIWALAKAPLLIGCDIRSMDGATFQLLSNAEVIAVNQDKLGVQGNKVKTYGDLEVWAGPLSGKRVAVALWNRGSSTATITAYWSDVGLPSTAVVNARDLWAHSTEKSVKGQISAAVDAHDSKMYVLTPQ

OC[C@H]1O[C@@H](n2ccnn2)[C@H](O)[C@@H](O)[C@H]1O
inhibition [1]: inactive | inhibition [2]: inactive

OC[C@H]1O[C@H](n2ccnn2)[C@H](O)[C@@H](O)[C@H]1O
inhibition [3]: inactive

OC[C@H]1O[C@H](n2ccnn2)[C@H](O)[C@@H](O)[C@@H]1O
inhibition [4]: inactive

OC[C@H]1O[C@@H](n2cc(-c3ccccc3)nn2)[C@H](O)[C@@H](O)[C@@H]1O
pKi [5]: 3.48

CC(=O)N[C@@H]1[C@@H](O)[C@H](O)[C@@H](CO)O[C@H]1O [N-ACETYLGLUCOSAMINE]
pIC50 [6]: 5.70 | pIC50 [7]: 3.90

OC[C@H]1O[C@@H](n2ccnn2)[C@H](O)[C@@H](O)[C@@H]1O
inhibition [8]: inactive

CC(=O)N[C@@H]1[C@@H](O)[C@H](O)[C@@H](CO)O[C@H]1n1ccnn1
inhibition [9]: inactive | inhibition [10]: inactive | pIC50 [6]: 7.20 | inhibition [11]: inactive | inhibition [12]: inactive | pIC50 [7]: 5.40
